# ChEMBL document CHEMBL5247578, “Effective synthesis of benzimidazoles-imidazo[1,2-a]pyrazine conjugates: A comparative study of mono-and bis-benzimidazoles for antitumor activity” (Eur J Med Chem, 2019)
# The source made the active and inactive calls. The rule behind the calls is not given here.
# Tests used:
# SNB-19 = experiment: Antiproliferative activity against human SNB-19 cells assessed as cell growth at 0.00000001 M incubated for 48 hrs by SRB assay relative to control; type: functional; conditions: dose 10 nM, read-out: Activity
# HOP-92 = experiment: Growth inhibition against human HOP-92 cells incubated for 48 hrs by sulforhodamine B assay; type: functional
# SR [1] = experiment: Antiproliferative activity against human SR cells assessed as cell growth at 0.00001 M incubated for 48 hrs by SRB assay relative to control; type: functional; conditions: read-out: Activity
# MDA-MB-435 = experiment: Growth inhibition against human MDA-MB-435 cells incubated for 48 hrs by sulforhodamine B assay; type: functional
# SK-MEL-28 = experiment: Antiproliferative activity against human SK-MEL-28 cells assessed as cell growth at 0.00001 M incubated for 48 hrs by SRB assay relative to control; type: functional; conditions: read-out: Activity
# TK-10 [2] = experiment: Growth inhibition against human TK-10 cells incubated for 48 hrs by sulforhodamine B assay; type: functional
# OVCAR-4 = experiment: Growth inhibition against human OVCAR-4 cells assessed as total growth inhibitory concentration incubated for 48 hrs by sulforhodamine B assay; type: functional
# SK-MEL-5 = experiment: Antiproliferative activity against human SK-MEL-5 cells assessed as cell growth at 0.00001 M incubated for 48 hrs by SRB assay relative to control; type: functional; conditions: read-out: Activity
# A498 [3] = experiment: Antiproliferative activity against human A498 cells assessed as cell growth at 0.00001 M incubated for 48 hrs by SRB assay relative to control; type: functional; conditions: read-out: Activity
# Procedure, shortened: (§1)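 NCI-60 five-dose screen over 10^-4–10^-8 M (10-fold dilutions). Cells grown in RPMI 1640 with 5% FBS and 2 mM L-glutamine, seeded at 5,000–40,000 cells/well and preincubated 24 h. Drug from DMSO stock, 48 h at 37 °C, 5% CO2. Adherent cells TCA-fixed and stained with 0.4% SRB; A515 read. Percent growth = (Ti−Tz)/(C−Tz)×100, or (Ti−Tz)/Tz×100 when Ti<Tz.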
# SR [4] = experiment: Antiproliferative activity against human SR cells assessed as cell growth at 0.0001 M incubated for 48 hrs by SRB assay relative to control; type: functional; conditions: read-out: Activity
# T47D [5] = experiment: Antiproliferative activity against human T47D cells assessed as cell growth at 0.0001 M incubated for 48 hrs by SRB assay relative to control; type: functional; conditions: read-out: Activity
# T47D [6] = experiment: Antiproliferative activity against human T47D cells assessed as cell growth at 0.0000001 M incubated for 48 hrs by SRB assay relative to control; type: functional; conditions: dose 100 nM, read-out: Activity
# HT-29 = experiment: Antiproliferative activity against human HT-29 cells assessed as cell growth at 0.00001 M incubated for 48 hrs by SRB assay relative to control; type: functional; conditions: read-out: Activity
# Procedure, shortened: (§2)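 NCI-60 five-dose screen (10^-4 to 10^-8 M). Cells grown in RPMI 1640 with 5% FBS and 2 mM L-glutamine, plated at 5,000-40,000 cells/well and preincubated 24 h. Drug given from DMSO stock, then 48 h at 37 °C, 5% CO2. For adherent lines, cells fixed with cold TCA, SRB-stained and read at 515 nm. Percent growth taken against time-zero and untreated control.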
# MDA-MB-231 = experiment: Antiproliferative activity against human MDA-MB-231 cells assessed as cell growth at 0.000001 M incubated for 48 hrs by SRB assay relative to control; type: functional; conditions: read-out: Activity
# SF-539 = experiment: Antiproliferative activity against human SF-539 cells assessed as cell growth at 0.0000001 M incubated for 48 hrs by SRB assay relative to control; type: functional; conditions: dose 100 nM, read-out: Activity
# LOX IMVI = experiment: Antiproliferative activity against human LOX IMVI cells assessed as cell growth at 0.00000001 M incubated for 48 hrs by SRB assay relative to control; type: functional; conditions: dose 10 nM, read-out: Activity
# NCI-H23 [7] = experiment: Antiproliferative activity against human NCI-H23 cells assessed as cell growth at 0.00000001 M incubated for 48 hrs by SRB assay relative to control; type: functional; conditions: dose 10 nM, read-out: Activity
# NCI-H322M = experiment: Antiproliferative activity against human NCI-H322M cells assessed as cell growth at 0.000001 M incubated for 48 hrs by SRB assay relative to control; type: functional; conditions: read-out: Activity
# COLO 205 = experiment: Antiproliferative activity against human COLO 205 cells assessed as cell growth at 0.00000001 M incubated for 48 hrs by SRB assay relative to control; type: functional; conditions: dose 10 nM, read-out: Activity; procedure, shortened: as §1
# Calf thymus DNA = experiment: Binding affinity to calf thymus DNA assessed as intercalation by measuring decrease in DNA intensity by circular dichroism spectroscopy; type: nucleic-acid assay; conditions: Bos taurus
# Malme-3M [8] = experiment: Antiproliferative activity against human Malme-3M cells assessed as cell growth at 0.0000001 M incubated for 48 hrs by SRB assay relative to control; type: functional; conditions: dose 100 nM, read-out: Activity
# M14 [9] = experiment: Antiproliferative activity against human M14 cells assessed as cell growth inhibition by measuring lethal concentration incubated for 48 hrs by sulforhodamine B assay; type: functional; conditions: read-out: LC50 (the source's name)
# NCI-H522 = experiment: Antiproliferative activity against human NCI-H522 cells assessed as cell growth at 0.00000001 M incubated for 48 hrs by SRB assay relative to control; type: functional; conditions: dose 10 nM, read-out: Activity
# NCI-H23 [10] = experiment: Growth inhibition against human NCI-H23 cells incubated for 48 hrs by sulforhodamine B assay; type: functional
# OVCAR-3 = experiment: Antiproliferative activity against human OVCAR-3 cells assessed as cell growth at 0.0000001 M incubated for 48 hrs by SRB assay relative to control; type: functional; conditions: dose 100 nM, read-out: Activity
# A498 [11] = experiment: Growth inhibition against human A498 cells incubated for 48 hrs by sulforhodamine B assay; type: functional
# UACC-62 = experiment: Antiproliferative activity against human UACC-62 cells assessed as cell growth at 0.00001 M incubated for 48 hrs by SRB assay relative to control; type: functional; conditions: read-out: Activity
# Malme-3M [12] = experiment: Growth inhibition against human Malme-3M cells incubated for 48 hrs by sulforhodamine B assay; type: functional
# M14 [13] = experiment: Antiproliferative activity against human M14 cells assessed as cell growth at 0.00001 M incubated for 48 hrs by SRB assay relative to control; type: functional; conditions: read-out: Activity
# KM12 = experiment: Growth inhibition against human KM12 cells incubated for 48 hrs by sulforhodamine B assay; type: functional
# RPMI-8226 = experiment: Antiproliferative activity against human RPMI-8226 cells assessed as cell growth at 0.00001 M incubated for 48 hrs by SRB assay relative to control; type: functional; conditions: read-out: Activity
# TK-10 [14] = experiment: Antiproliferative activity against human TK-10 cells assessed as cell growth at 0.0001 M incubated for 48 hrs by SRB assay relative to control; type: functional; conditions: read-out: Activity
# MCF7 = experiment: Antiproliferative activity against human MCF7 cells assessed as cell growth at 0.0000001 M incubated for 48 hrs by SRB assay relative to control; type: functional; conditions: dose 100 nM, read-out: Activity
# DU-145 = experiment: Antiproliferative activity against human DU-145 cells assessed as cell growth at 0.0001 M incubated for 48 hrs by SRB assay relative to control; type: functional; conditions: read-out: Activity; procedure, shortened: as §2
# TK-10 [15] = experiment: Antiproliferative activity against human TK-10 cells assessed as cell growth at 0.0000001 M incubated for 48 hrs by SRB assay relative to control; type: functional; conditions: dose 100 nM, read-out: Activity
# IGROV-1 = experiment: Antiproliferative activity against human IGROV-1 cells assessed as cell growth at 0.00001 M incubated for 48 hrs by SRB assay relative to control; type: functional; conditions: read-out: Activity
Structure (SMILES),growth at 0.01 µM (SNB-19),GI50 (HOP-92),growth at 10 µM (SR [1]),GI50 (MDA-MB-435),growth at 10 µM (SK-MEL-28),GI50 (TK-10 [2]),TGI (OVCAR-4),growth at 10 µM (SK-MEL-5),growth at 10 µM (A498 [3]),growth at 100 µM (SR [4]),growth at 100 µM (T47D [5]),growth at 0.1 µM (T47D [6]),growth at 10 µM (HT-29),growth at 1 µM (MDA-MB-231),growth at 0.1 µM (SF-539),growth at 0.01 µM (LOX IMVI),growth at 0.01 µM (NCI-H23 [7]),growth at 1 µM (NCI-H322M),growth at 0.01 µM (COLO 205),Activity (Calf thymus DNA),also measured
c1ccc(Cn2cnc3ccc(-c4nc(-c5ccc6c(c5)ncn6C5CCCCC5)cn5ccnc45)cc32)cc1,99%,1250 nM,5%,2200 nM,-9%,3.52 µM,> 100 µM,-90%,-79%,6%,9%,95%,-48%,83%,92%,98%,94%,89%,95%,Active,growth at 0.1 µM (Malme-3M [8]): 92%; CC50 (M14 [9]): > 100 µM; growth at 0.01 µM (NCI-H522): 93%; GI50 (NCI-H23 [10]): 1880 nM; growth at 0.1 µM (OVCAR-3): 100%; GI50 (A498 [11]): 1860 nM; growth at 10 µM (UACC-62): -37%; GI50 (Malme-3M [12]): 2.54 µM; growth at 10 µM (M14 [13]): -25%; GI50 (KM12): 2090 nM; growth at 10 µM (RPMI-8226): -29%; growth at 100 µM (TK-10 [14]): 13%; growth at 0.1 µM (MCF7): 90%; growth at 100 µM (DU-145): -8%; growth at 0.1 µM (TK-10 [15]): 84%; growth at 10 µM (IGROV-1): 3%
COc1ccc(-c2cn3ccnc3c(-c3ccc4ncn(C5CCCCC5)c4c3)n2)cc1,107%,1180 nM,9%,312 nM,33%,2.99 µM,> 100 µM,-40%,8%,16%,-21%,86%,-5%,81%,97%,95%,97%,87%,96%,Active,growth at 0.1 µM (Malme-3M [8]): 95%; CC50 (M14 [9]): > 100 µM; growth at 0.01 µM (NCI-H522): 88%; GI50 (NCI-H23 [10]): 2110 nM; growth at 0.1 µM (OVCAR-3): 99%; GI50 (A498 [11]): 742 nM; growth at 10 µM (UACC-62): 7%; GI50 (Malme-3M [12]): 43.1 µM; growth at 10 µM (M14 [13]): 9%; GI50 (KM12): 1350 nM; growth at 10 µM (RPMI-8226): 10%; growth at 100 µM (TK-10 [14]): -3%; growth at 0.1 µM (MCF7): 92%; growth at 100 µM (DU-145): 17%; growth at 0.1 µM (TK-10 [15]): 88%; growth at 10 µM (IGROV-1): 19%
